This is a sample that favours compounds with a hit; in the whole collection about 2.9% have one here.
Cneo AK release: causes C. neoformans cell lysis | adenylate kinase release luminescence, 4 h; normalised: neutral wells 0, clomiphene wells 100 | lysis activity, % at 15 µM | actives 0.2% (n = 360,000) | AID 651654;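 active means mean lysis activity across replicates of at least 80%, whatever share of replicates individually reach that level; inactive means mean lysis activity below 80%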
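Material – log-phase Cryptococcus neoformans yeast cells · Input – 5 × 10^6 yeast cells/mL · Medium – fresh YPD growth medium · Doses – single compound concentration per well · Timing – static 4 h at 37 °C with compound, 1 h detection · Detection – adenylate kinase release luminescence · Read-out – signal increase indicating cell lysis · Control set – Clomiphene as positive lysis control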
Env fusion inh: blocks HIV Env-driven cell-cell fusion | HeLa-JRFL Env/CEM21 cell fusion, luciferase | inhibition, % at 12.3 µM | actives 1.1% (n = 360,000) | AID 651610;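 active means mean replicate inhibition score of at least 50 and every replicate individually at or above 50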;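 further: 0% = plate neutral controls and 100% = maraviroc near 300 nM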
PAX8 inh HTS: lowers PAX8-driven luciferase in RMG-I cells | RMG-I TPO-luciferase reporter, SteadyGlo, 24 h | inhibition, % at 12.6 µM | actives 1.2% (n = 360,000) | AID 652154;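 active means mean replicate inhibition at least 60% with every replicate also reaching 60%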;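 further: luciferase light reporting Pax8 driven TPO promoter activity; plate controls were median of neutral control wells for no effect and mitoxantrone controls for full effect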
INS-1E GSIS act: GLuc luminescence reporter in INS-1E cells, primary screen for activators of glucose-dependent secretion of insulin | actives 0.61% (n = 370,000) | INS-1E GLuc reporter insulin secretion, 2-3 h | activation, % at 16.6 µM;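 active means lowest replicate activation of at least 40%, so every replicate reaches that level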;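 further: 0% = median of neutral control wells and 100% = median of IBMX positive control wells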
dFosB activator: enhances mouse delta FosB homodimer DNA binding; P13346; purified delta FosB, TAMRA-CDK5 oligo fluorescence polarization; percent of positive-control signal above neutral wells; activation, % at 25 µM; actives 0.99% (n = 340,000); AID 493131;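 active means mean activation above about 17%, with every replicate also reaching it, limit read from the data, passing the limit was not always enough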
CDK5 inh: blocks human CDK5/p35 kinase activity | Recombinant CDK5/p35, ADP-Glo luminescence, 60 min | AID 488839 | actives 0.01% (n = 330,000) | Q00535+Q15078 | inhibition, % at 10 µM;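 active means highest replicate inhibition of at least 50% and at least 75% of replicates reaching 50%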;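 further: plate controls were DMSO neutral control for no effect and GW8510 at 10 µM for full effect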
Target sequence (Q00535 whole entry, looked up): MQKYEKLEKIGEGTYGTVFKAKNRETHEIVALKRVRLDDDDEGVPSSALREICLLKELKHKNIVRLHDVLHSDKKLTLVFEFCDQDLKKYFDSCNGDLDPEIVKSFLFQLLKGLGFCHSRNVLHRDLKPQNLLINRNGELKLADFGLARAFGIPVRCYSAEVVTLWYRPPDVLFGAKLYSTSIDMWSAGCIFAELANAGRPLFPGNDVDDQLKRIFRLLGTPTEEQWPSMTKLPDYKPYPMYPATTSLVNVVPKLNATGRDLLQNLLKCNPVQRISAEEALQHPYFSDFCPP
Target sequence (Q15078 whole entry, looked up): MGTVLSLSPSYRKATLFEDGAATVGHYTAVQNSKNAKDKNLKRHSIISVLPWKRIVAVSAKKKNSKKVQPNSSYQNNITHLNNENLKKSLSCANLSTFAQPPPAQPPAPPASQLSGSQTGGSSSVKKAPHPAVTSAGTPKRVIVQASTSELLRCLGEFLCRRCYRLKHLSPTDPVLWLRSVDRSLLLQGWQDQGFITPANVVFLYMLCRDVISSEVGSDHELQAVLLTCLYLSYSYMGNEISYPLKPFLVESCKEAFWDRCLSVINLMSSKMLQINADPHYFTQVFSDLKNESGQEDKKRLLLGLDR
* hit, by the source's call; ? = inconclusive; . = no result given; [ ] = remark or other dose.

SMILES	Cneo AK release	Env fusion inh	PAX8 inh HTS	INS-1E GSIS act	dFosB activator	CDK5 inh
COc1ccc2c3c([nH]c2c1)[C@@H](CO)N(C)CC31CCN(S(=O)(=O)c2cccc(F)c2)CC1	.	.	.	-2	.	.
Clc1cccc(Cl)c1/C=N/Nc1c(Cl)cncc1Cl	.	-15	13	7	-1	1
C(=NNc1ccc2ccccc2n1)c1ccccn1	-3	17	102*	.	.	.
CCC(=O)N(C)C[C@@H]1Oc2ncc(C#Cc3ccccc3OC)cc2C(=O)N([C@H](C)CO)C[C@@H]1C	8	10[16.7 µM]	-1	-3	.	.
CC1=CSC2=NC(=O)/C(=C\c3cccn3-c3ccc([N+](=O)[O-])cc3)C(=N)N12	4	-71	-3	237*	0	0
C[C@@H]1CN([C@@H](C)CO)C(=O)c2cc(NC(=O)Nc3ccc(F)cc3)ccc2O[C@@H](C)CCCCO[C@H]1CN(C)Cc1ccc(C(F)(F)F)cc1	-3	27[16.7 µM]	84*	-11	.	.
C[C@H]1CN([C@@H](C)CO)S(=O)(=O)c2ccc(-c3ccc(F)cc3)cc2O[C@H]1CN(C)Cc1cccc(F)c1	.	62*[16.7 µM]	.	-18	.	.
CCC(=O)N1[C@H](CO)[C@H](c2ccc(-c3ccc(F)cc3)cc2)[C@@H]1CNC(C)=O	82*	.	25	-11	.	.
C[C@H](CO)N1C[C@H](C)[C@H](CN(C)CC2CC2)Oc2cc(-c3cncnc3)ccc2S1(=O)=O	-12	-7[16.7 µM]	.	13	.	.
CNC(=O)C[C@H]1CC[C@H]2[C@@H](COC[C@H](O)CN2S(=O)(=O)c2cccc(Cl)c2)O1	3	-12[16.7 µM]	5	16	.	.
CC(C)NC(=O)Nc1ccc2c(c1)C(=O)N([C@H](C)CO)C[C@H](C)[C@H](CN(C)C(=O)C1CCCCC1)OCCCC[C@@H](C)O2	.	20[16.7 µM]	-13	0	.	.
CC(C)NC(=O)Nc1ccc2c(c1)C(=O)N([C@@H](C)CO)C[C@H](C)[C@@H](CN(C)C(=O)CCC(F)(F)F)OCCCC[C@H](C)O2	96*	15[16.7 µM]	-11	-10	.	.
COc1ccc(S(=O)(=O)N(C)C[C@@H]2OCCCC[C@H](C)Oc3ccc(NC(=O)Nc4ccc(F)cc4)cc3C(=O)N([C@H](C)CO)C[C@H]2C)cc1	-1	21[16.7 µM]	67*	-32	.	.
CCSc1nc2c([nH]1)c(=O)n(C)c(=S)n2C	0	-4	0	7	-3	4
CN1c2ccccc2N(C)C1c1ccc2c(c1)OCO2	0	63*	.	.	2	0
C[C@@H]1CN([C@H](C)CO)S(=O)(=O)c2ccc(C3=CCCC3)cc2O[C@@H]1CN(C)Cc1ccccc1	10	?	.	4	.	.
Cn1nc(Cc2cccc3ccccc23)c(C#N)c1N	-1	-12	-7	1	3	0
Cc1ccc(C(=O)N/C(=C/c2ccco2)C(=O)NCc2ccco2)cc1	1	-3	3	115*	-13	-1
Cc1ccc(-c2ccc([C@@H]3[C@H](CO)N4CCCCN(C(=O)c5ccc(F)cc5)C[C@@H]34)cc2)cc1	10	.	72*	-11	.	.
O=C(CNC(=O)c1ccc(Cl)cc1)OCC(=O)c1ccc2c(c1)OCCO2	3	-69	-6	1	-6	0
CCN(C(=O)CSc1ncccn1)c1cccc2ccccc12	0	.	2	48*	-11	-3
C[C@@H]1CN([C@@H](C)CO)C(=O)c2ccccc2-c2ccccc2CO[C@@H]1CN(C)Cc1cccc(O)c1	-1	-5[16.7 µM]	-7	6	.	.
Cc1ccc(Nc2nc(N)nc(-c3oc4ccccc4c3C)n2)cc1	.	.	.	.	76*	1
COc1ccc(CC(=O)Nc2ccc(-c3noc(COc4ccccc4C)n3)cc2)cc1	-2	.	.	.	12	0
CCC(=O)N1CCN(c2ccc(NC(=O)c3ccc([N+](=O)[O-])o3)cc2)CC1	.	-408	90*	-44	-6	0
SMILES	Cneo AK release	Env fusion inh	PAX8 inh HTS	INS-1E GSIS act	dFosB activator	CDK5 inh
CNC[C@H](CC1CCCCC1)NC[C@H](CO)NCCc1cccc(C(F)(F)F)c1	1	4	72*	-11	12	2
CC1C(=O)N(Cc2cn(CCC3OCCCO3)nn2)CCS(=O)(=O)N1Cc1ccc(-c2ccc(F)cc2)cc1 (configuration not stated)	0	.	23	-12	.	.
COc1ccc(OC)c(N/C=C/C(=O)c2ccccc2)c1	-1	10	78*	7	-4	10
O=C(NC1CCCCC1)N[C@H]1C=C[C@@H](CC(=O)N2CCOCC2)O[C@H]1CO	104*	.	.	28	.	.
CN1C(=O)NC(c2ccc(O)cc2)C2=C1CN(c1ccc(O)cc1)C2=O (configuration not stated)	.	-34	3	-2	-4	0
CCc1ccccc1N(C(=O)CNC(=O)c1ccco1)C(C(=O)NC1CCCC1)c1cccnc1 (configuration not stated)	-1	-3	-11	2	0	-1
O=C(COC(=O)/C=C/c1ccc([N+](=O)[O-])cc1)Nc1ccc2[nH]c(=O)[nH]c2c1	-1	-6	0	32	31*	1
O=C(Nc1ccc(F)cc1)N1CCCCN2[C@@H](CO)[C@@H](c3ccc(C#Cc4ccccc4)cc3)[C@@H]2C1	0	.	77*	44*	.	.
CN1CCN(C(=S)Nc2ccc(Cl)c(Cl)c2)CC1	5	.	126*	-15	-5	-1
COc1ccc(Cl)cc1NC(=O)Nc1cnccn1	4	71*	10	13	6	2
COc1ccc(NC(=O)C2Cc3c(-c4ccccc4Oc4ccccc4)ccnc3O2)cc1OC (configuration not stated)	0	67*	30	.	.	.
N#Cc1c(-c2ccccc2)cc(-c2ccc3c(c2)OCO3)[nH]c1=O	0	5	-3	.	4	-3
CS(=O)(=O)N1CCN(c2ccc(NC(=O)c3ccc([N+](=O)[O-])o3)cc2)CC1	-1	-393	71*	11	1	-1
C[C@H]1CCCCO[C@@H](CN(C)Cc2ccccc2)[C@@H](C)CN([C@@H](C)CO)C(=O)c2cc(NC(=O)Nc3ccccc3)ccc2O1	0	69*[16.7 µM]	38	-11	.	.
CN1CCn2cnc(C(=O)N3CCN(c4ccccc4)CC3)c2C1=O	-1	3	-5	9	.	.
O=C(NC1CCCCC1)C(c1cccnc1)N(C(=O)CCl)c1ccccc1Cl (configuration not stated)	.	46	101*	3	0	-4
COC(=O)c1ccccc1-c1c2ccc(=N)cc-2oc2cc(N)ccc12	-1	53	96*	-28	88*	4
CCN(C[C@H]1N[C@@](CC)(C(=O)OC)[C@H]2C(=O)N(Cc3ccccc3)C(=O)[C@@H]12)S(=O)(=O)c1ccc(C(C)(C)C)cc1	2	58*	1	-17	12	4
